Measurements from different studies.
Each line is one published result; the experiments were not run side by side.

| SMILES | species | matrix | route | dose | setting | AUC(0-t) |
| --- | --- | --- | --- | --- | --- | --- |
| Cc1ccc(OCC(=O)N[C@@H](Cc2c[nH]c3ccccc23)C(=O)OC(C)C)cc1 | male Sprague-Dawley mouse | plasma | intravenous | 10 mg/kg |  | 2460 ng·h/mL |
| Cc1nc2ccc(OCc3ccc(C(F)(F)F)cc3)cc2[nH]1 | male BALB/c mouse | plasma | oral | 10 mg/kg |  | 13200 ng·h/mL |
| Cc1ccc(N(c2ccc(NC(=O)CN(C)c3ccccc3N3CCCC3=O)cc2)C(C)C)cc1 | male CD-1 mouse | plasma | oral | 20 mg/kg |  | 2710 ng·h/mL |
| CN(C)C(=O)c1cc2cnc(Nc3ccc(-c4ccc5c(=O)cc(N6CCOCC6)oc5c4)cc3)nc2n1C1CCCC1.Cl | BALB/c mouse | plasma | intravenous | 2 mg/kg |  | 2790 ng·h/mL |
| Cc1cc(-c2ccnc3[nH]cc(F)c23)cc(F)c1[C@@]1(O)[C@H](C)CN(C2CCS(=O)(=O)CC2)C[C@@H]1C | male CD-1 mouse | plasma | oral | 3 mg/kg |  | 3220 ng·h/mL |
| Cc1ncsc1-c1ccc([C@H](C)NC(=O)[C@@H]2C[C@@H](O)CN2C(=O)[C@@H](NC(=O)CCCCCCCCCCC(=O)NCCCn2cc(-c3ccc4c(c3)CCN4C(=O)Cc3cccc(OC(F)(F)F)c3)c3c(N)ncnc32)C(C)(C)C)cc1 | mouse | plasma | intravenous | 1 mg/kg |  | 835 ng·h/mL |
| C[C@@H](CN1CCC(n2c(=O)[nH]c3cc(Cl)ccc32)CC1)NC(=O)c1ccc2ccccc2c1 | male CD-1 mouse | plasma | intravenous | 1 mg/kg | single dose | 11.9 ng·h/mL |
| OCc1nc2ccc(NCc3ccc(C(F)(F)F)cc3)cc2[nH]1 | male BALB/c mouse | plasma | oral | 10 mg/kg |  | 2730 ng·h/mL |
| COC1=CC(c2ccc[nH]2)=N/C1=C\c1[nH]c(Cc2ccc(OC(F)(F)F)cc2)cc1Cc1ccc(OC(F)(F)F)cc1 | male CD-1 mouse | liver | oral | 40 mg/kg | single dose | 494000 ng·h/mL |
| Cc1ncsc1-c1ccc([C@H](CC(=O)N2CC3(C2)CN(c2ccc(C#Cc4ccc(C(=O)N5CCC(n6cc(-c7ccc8c(c7)CCN8C(=O)Cc7cccc(OC(F)(F)F)c7)c7c(N)ncnc76)CC5)cc4)cn2)C3)NC(=O)[C@@H]2C[C@@H](O)CN2C(=O)[C@@H](NC(=O)C2(F)CC2)C(C)(C)C)cc1 | male C57BL/6 mouse | plasma | intravenous | 1 mg/kg |  | 5920 ng·h/mL |
| CCCC[C@@H](NC(=O)[C@@H](Cc1cn(C(=O)OC)c2ccccc12)NC(=O)[C@H](CC(C)(C)C)NC(=O)N1[C@H](C)CCC[C@@H]1C)C(=O)O | male CD-1 mouse | plasma | intravenous | 3 mg/kg |  | 225 ng·h/mL |
| NCc1ccc(-c2nn(Cc3ccccc3)c3ccccc23)o1 | male CD-1 mouse | plasma | intraperitoneal | 30 mg/kg |  | 9120 ng·h/mL |
| CCOC(=O)c1c(NC(=O)CNC(C)C)sc2c1CCCCC2 | male mouse | plasma | intraperitoneal | 5 mg/kg | single dose | 300 ng·h/mL |
| Cc1cc(-c2ccnc3[nH]cc(F)c23)cc(F)c1[C@@]1(O)[C@H](C)CN(C(=O)CN)C[C@@H]1C | male CD-1 mouse | plasma | oral | 3 mg/kg |  | 16900 ng·h/mL |
| OCc1ccc(-c2nn(Cc3ccccc3)c3ccccc23)o1 | male CD-1 mouse | plasma | intravenous | 5 mg/kg |  | 1070 ng·h/mL |
| O=C1CCC(N2Cc3cc(C4CCN(Cc5ccccc5)CC4)ccc3C2=O)C(=O)N1 (stereo not shown) | male CD-1 mouse | plasma | oral | 3 mg/kg |  | 594 ng·h/mL |
| NCc1ccc(-c2nn(Cc3ccncc3)c3ccccc23)o1 | male CD-1 mouse | plasma | intravenous | 5 mg/kg |  | 1050 ng·h/mL |
| COC1=CC(c2ccc[nH]2)=N/C1=C\c1cc(Cc2ccc(OC(F)(F)F)cc2)c(C)[nH]1.Cl | male CD-1 mouse | plasma | oral | 40 mg/kg | single dose | 8220 ng·h/mL |
| Oc1ccc([C@@H]2Oc3ccc(O)cc3[C@@H]3CCC[C@@H]32)cc1 | male C57BL/6 mouse | plasma | oral | 10 mg/kg |  | 1.17 µM·h |
